Laboratory results published in PubChem BioAssay.
Records with an inconclusive call do not appear.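 Rule for the calls, unless noted: active = cell viability at or below a set limit in both duplicate runs, the limit being the all-compound median minus 4 SD (cut at about 23% in these data, passing the limit was not always enough); inconclusive = no clear call, values can overlap the other calls; inactive = the rest.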

Legend:
[1] = OD615 S. cerevisiae growth inhibition, permissive medium, pilot counter-assay, permissive growth control for S. cerevisiae lifespan shortening project (AID 705;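 active = growth inhibition above 25% in both replicates, a cutoff set 3 SD above the mean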); conditions: OD615, 24 h, at 10 µM, active compounds read high
How it was run: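 assay system = Saccharomyces cerevisiae strain carrying genetically modified DeaD replicative-lifespan system | technique = absorbance (optical density) at 615 nm | buffer or medium = permissive raffinose/galactose medium | timing = cells pre-grown 4 h, then 24 h compound exposure, 30 °C humidified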

[2] = Restrictive medium S. cerevisiae growth inhibition, OD615, pilot screen of yeast lifespan reduction project, restrictive growth control (AID 706;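 active = growth inhibition above a set limit, 3 SD over mean compound inhibition, in both replicates, cut at about 43% in these data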;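 note: modified DeaD lifespan yeast strain shifted to restrictive glucose medium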); conditions: OD615, 48 h, at 10 µM, active compounds read high
How it was run: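 System: modified S. cerevisiae. Buffer or medium: CSMM-D glucose medium. Incubation: 4 h pre-growth plus 48 h compound exposure, 30 °C. Detection: absorbance (optical density) measured at 615 nm.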

[3] = viability gain of MRP-1-high H69AR cells under doxorubicin, pilot screen, MRP-1 activator project, CellTiter-Glo, duplicate (AID 807;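 active = viability increase at or above a cutoff of the median across tested compounds plus 3 SD, cut at about 8.5% in these data, passing the limit was not always enough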;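 note: compound pretreatment 18-22 h then 72 h combined with doxorubicin; 0% = doxorubicin alone and 100% = vehicle without doxorubicin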); conditions: H69AR viability with doxorubicin, CellTiter-Glo luminescence; at 10 µM; active compounds read high
[4] = growth suppression of beta-catenin knockout HCT116, pilot screen, human colon tumor cells (AID 823); conditions: CellTiter-Glo, 60 h, at 10 µM, active compounds read low;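 note: 0% = wells killed by 20 µM Hyamine and 100% = untreated DMSO cell wells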
[5] = growth suppression of PTEN-deleted HCT116, pilot screen, cell-based, HCT116 clonal line, CellTiter-Glo (AID 824;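 active = viability at or below 27.92% in each of two runs, the all-compound median minus 4 SD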;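 note: 0% = 20 µM Hyamine control and 100% = vehicle cell control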); conditions: 60 h, at 10 µM, active compounds read low
[6] = inhibitors of the yeast RAM network, pilot screen, dse1pr::URA3 reporter, 5-FOA selection (AID 869;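 active = inhibition over a set limit, the all-compound mean plus 3 SD, in both replicate runs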;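 note: 0% = DMSO wells with no growth and 100% = 10 µM 1-NA-PP1 with full growth; RAM network block rescues cells from 5-FOA so hits raise OD615 growth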); conditions: S. cerevisiae dse1pr::URA3 5-FOA growth, OD615, 2 d; at 10 µM; active compounds read high; strain carries analog-sensitive mutant Cbk1 kinase
[7] = RAM signaling pathway blockade in yeast – S. cerevisiae, Pdr1DBD-CYC8 efflux-inhibited sensitized strain, primary screen (AID 1298;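 active = RAM network inhibition above 8.4% in each of two replicates, 3 SD over the compound average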;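 note: 0% = DMSO untreated cells without growth and 100% = 10 µM 1-NA-PP1 full growth; higher means more yeast growth rescued from 5-FOA killing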); conditions: S. cerevisiae cbk1-as DSE1-URA3 strain, 5-FOA growth OD615, 2 d; at 50 µM; active compounds read high

c1ccc(CSc2nnc(-c3ccncc3)o2)cc1
inactive: growth inhibition [1] -3.77% | growth inhibition [2] 9.8% | viability increase [3] -2.83% | viability [4] 109% | viability [5] 96.3% | inhibition [6] 0.73% | RAM network inhibition [7] 1.96%

COc1ccc(N=C(N(C)C)P(=O)(N(C)C)N(C)C)cc1
inactive: growth inhibition [1] -5.46% | growth inhibition [2] 0.105% | viability increase [3] -1.44% | viability [4] 103% | viability [5] 98.4% | inhibition [6] 0.22% | RAM network inhibition [7] 6.63%

N#Cc1ccc(N2CCN(C(=O)c3cccc(F)c3)CC2)c(F)c1
inactive: growth inhibition [1] 6.81% | growth inhibition [2] 4.18% | viability increase [3] -2.03% | viability [4] 98.4% | viability [5] 87.8% | inhibition [6] 2.12% | RAM network inhibition [7] 0.57%

Cc1cc2ccccc2n1CCNC(=O)COc1ccccc1
inactive: growth inhibition [1] -3.44% | growth inhibition [2] 11.8% | viability increase [3] -0.8% | viability [4] 99.2% | viability [5] 94.2% | inhibition [6] 2.31% | RAM network inhibition [7] 8.38%

CCc1ccc(NC(=O)CSc2nnc(Cc3cccn3C)n2-c2ccc(F)cc2)cc1
inactive: growth inhibition [1] 4.25% | growth inhibition [2] 12.9% | viability increase [3] -5.81% | viability [4] 77.2% | viability [5] 68.9% | inhibition [6] 0.05% | RAM network inhibition [7] 7.15%

O=C(C1=C(O)C(=O)N(c2ncccn2)C1c1cccs1)c1ccco1 (stereo not drawn)
inactive: growth inhibition [1] 0.75% | growth inhibition [2] 7.12% | viability increase [3] -4.29% | viability [4] 86.5% | viability [5] 85.3% | inhibition [6] 1.54% | RAM network inhibition [7] 1.69%

COC(=O)c1cc(OC)c(OC)cc1N=CC1=C(O)CC(C)(C)CC1=O
inactive: growth inhibition [1] -14.9% | growth inhibition [2] -8.12% | viability increase [3] -0.98% | viability [4] 99.5% | viability [5] 94.1% | inhibition [6] 1.6% | RAM network inhibition [7] 3.12%

CC(=O)Nc1nnc(C)s1
inactive: growth inhibition [1] -17% | growth inhibition [2] -8.07% | viability increase [3] -2.11% | viability [4] 103% | viability [5] 93.3% | inhibition [6] 1.29% | RAM network inhibition [7] 1.53%

Cn1c(=O)c2c(nc(NCCc3ccccc3)n2Cc2ccc(F)cc2)n(C)c1=O
inactive: growth inhibition [1] -4.81% | growth inhibition [2] -8.86% | viability increase [3] 1.3% | viability [4] 69.8% | viability [5] 55.3% | inhibition [6] 1.03% | RAM network inhibition [7] 5.94%

O=C(CSc1nnc(Cc2cc(=O)[nH]c(=O)[nH]2)n1-c1ccccc1)N1CCCCC1
inactive: growth inhibition [1] -4.77% | growth inhibition [2] 5.95% | viability increase [3] -2.54% | viability [4] 99.7% | viability [5] 90.4% | inhibition [6] 1.02% | RAM network inhibition [7] -2.08%

O=C(NCCn1ccc2ccccc21)c1ccc(S(=O)(=O)N2CCOCC2)cc1
inactive: growth inhibition [1] 3.54% | growth inhibition [2] -8.71% | viability increase [3] -2.92% | viability [4] 101% | viability [5] 96.7% | inhibition [6] 0.33% | RAM network inhibition [7] 6.66%

Cc1ccccc1-c1ccc(Nc2ccc(C(=O)N3CCOCC3)cc2)nn1
inactive: growth inhibition [1] 1.06% | growth inhibition [2] -5.71% | viability increase [3] -2.49% | viability [4] 98.4% | viability [5] 97.2% | inhibition [6] 1.39% | RAM network inhibition [7] -0.83%

O=C(NC1CC1)c1ccc(CS(=O)(=O)c2c(Cl)cccc2Cl)o1
inactive: growth inhibition [1] 3.79% | growth inhibition [2] -6.65% | viability increase [3] -2.96% | viability [4] 105% | viability [5] 97.4% | inhibition [6] 0.475% | RAM network inhibition [7] 4.31%

CCOC(=O)c1ccc(N2C(=O)CC(C3CCCO3)C2=O)cc1 (stereo not drawn)
inactive: growth inhibition [1] 4.47% | growth inhibition [2] 1.21% | viability increase [3] -2.28% | viability [4] 101% | viability [5] 94.3% | inhibition [6] 0.84% | RAM network inhibition [7] 2.15%

Cc1cc(NS(=O)(=O)c2ccc(NC(=O)c3cnc4scc(C)n4c3=O)cc2)nc(C)n1
inactive: growth inhibition [1] -8.46% | growth inhibition [2] -14.3% | viability increase [3] -2.16% | viability [4] 102% | viability [5] 98.5% | inhibition [6] 1.31% | RAM network inhibition [7] 4.17%

CCCOC(=O)c1ccc(OCC(O)CN2C(=O)NC(C)(C)C2=O)cc1 (stereo not drawn)
inactive: growth inhibition [1] 1.83% | growth inhibition [2] 1.78% | viability increase [3] -0.77% | viability [4] 96.9% | viability [5] 97.2% | inhibition [6] 0.14% | RAM network inhibition [7] 0.77%

Cc1ccc(O)c(-c2cc(C(F)(F)C(F)F)[nH]n2)c1
inactive: growth inhibition [1] -5.95% | growth inhibition [2] -19.7% | viability increase [3] -4.24% | viability [4] 97.1% | viability [5] 87.3% | inhibition [6] 0.725% | RAM network inhibition [7] 3.84%

O=C(Nc1ccccc1Cl)c1ccc2c(c1)N(Cc1ccc(F)cc1)C(=O)CS2=O (stereo not drawn)
inactive: growth inhibition [1] -5.36% | growth inhibition [2] -7.24% | viability increase [3] 1.1% | viability [4] 83.3% | viability [5] 72.5% | inhibition [6] 3.9% | RAM network inhibition [7] 3.95%

COCCN1C(=O)c2oc3ccccc3c(=O)c2C1c1ccc(C(=O)OC)cc1 (stereo not drawn)
inactive: growth inhibition [1] -1.7% | growth inhibition [2] 5.81% | viability increase [3] -1.14% | viability [4] 94.3% | viability [5] 89.1% | inhibition [6] 0.775% | RAM network inhibition [7] 2.37%

NS(=O)(=O)c1ccc(CCNC(=O)C2CCCN(S(=O)(=O)c3cccnc3)C2)cc1 (stereo not drawn)
inactive: growth inhibition [1] -8.75% | growth inhibition [2] -8.71% | viability increase [3] -0.63% | viability [4] 108% | viability [5] 97.7% | inhibition [6] 1.63% | RAM network inhibition [7] 5.27%

N=c1c2c3c(sc2nc2n1CCCCC2)CCCCC3
inactive: growth inhibition [1] -5.75% | growth inhibition [2] -13.7% | viability increase [3] -5.46% | viability [4] 67.7% | viability [5] 71.7% | inhibition [6] 0.715% | RAM network inhibition [7] 5.69%

CCCNc1nc2c(c(=O)[nH]c(=O)n2C)n1Cc1cccc(Br)c1
inactive: growth inhibition [1] -4.76% | growth inhibition [2] -9.2% | viability increase [3] -2.4% | viability [4] 97.8% | viability [5] 92.6% | inhibition [6] 3.46% | RAM network inhibition [7] 7.91%

CCCCCCn1c(CN2CCN(CCO)CC2)nc2c1c(=O)n(C)c(=O)n2C
inactive: growth inhibition [1] -6.85% | growth inhibition [2] -11.2% | viability increase [3] -4.86% | viability [4] 86.2% | viability [5] 89.4% | inhibition [6] 2.5% | RAM network inhibition [7] 2.43%

O=C(O)c1ccc(N2CCCCCC2)c(N2C(=O)c3ccccc3C2=O)c1
inactive: growth inhibition [1] -18% | growth inhibition [2] 4.7% | viability increase [3] -0.78% | viability [4] 108% | viability [5] 98.2% | inhibition [6] 0.945% | RAM network inhibition [7] 3.42%
